Laboratory results reported in ChEMBL document CHEMBL4513216, “Probing the Open Global Health Chemical Diversity Library for Multistage-Active Starting Points for Next-Generation Antimalarials” (ACS Infect Dis, 2020).

experiment: Toxicity liver stage against HepG2, at 10uM; type: cell-based; parameters: test concentration 10 uM, cell line HepG2-A16-CD81EGFP; details: human, HepG2-A16-CD81EGFP cells; read-out: INHIBITION
Outline: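 Uninfected HepG2-A16-CD81EGFP cells, 3 × 10^3 per well, 1536-well, plated on prespotted compound at 10 μM final, parasite-free screening media added to match infected plates; puromycin 10 μM positive, DMSO 0.5% negative; run in parallel with 48 h PbLuc assay at 37 °C, 5% CO2; viability by CellTiter-Glo luminescence, normalized to controls.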

| SMILES | cytotoxicity at 10 µM [%] |
| --- | --- |
| Cn1nc(Br)nc1Sc1ccccc1NC(=O)C1CC1 | 3.62 |
| COc1nn(C)cc1C(=O)N1CCC(c2nnc(C(C)C)o2)CC1 | 13.5 |
| O=C(NCc1c(F)cccc1F)C1CN(C(=O)c2cnccn2)C1 | -12.2 |
| CCOC(=O)CNC(=O)C1CN(C(=O)c2cnccn2)C1 | 2.63 |
| O=C(Cc1cccs1)NCC1(O)CCc2ccccc2C1 (configuration not stated) | -10.1 |
| O=C(C1CCN(c2nc3nc[nH]c(=O)c3s2)CC1)N1CCCCC1 | -5.55 |
| CN1[C@H](Cn2cccn2)C[C@@H]2CN(C(=O)Cc3cccs3)CC[C@@H]21 | 9.58 |
| O=C1CC2(CCCCN2C(=O)c2ccsc2)CN1CC1CC1 (configuration not stated) | 2.84 |
| CCN1CCCC(O)(CNCc2ccncc2)C1 (configuration not stated) | -2.93 |
| NC(=O)CN1CCCC(c2ccnc(Nc3ncccn3)c2)C1 (configuration not stated) | 10.1 |
| Cc1cc(C)nc(N2CCC(c3noc(C)n3)CC2)n1 | -9.08 |
| CC(=O)Nc1nc(C2CN(C(=O)C3CCC3)C2)cs1 | -21.9 |
| CCC(=O)N1CCC2(CC1)CNC(=O)c1cc(C)ccc1O2 | -20 |
| Cc1nc(Nc2ncccn2)cc(C2CN(C(=O)c3cccnc3)C2)n1 | 4.42 |
| O=C(c1cccs1)N1CCc2c(nc(N3CCCCC3)[nH]c2=O)C1 | -14.5 |
| Cc1ccc(CN2CCCC(c3nn(C)c4nccnc34)C2)s1 (configuration not stated) | -10.6 |
| CC(C)C(=O)N1Cc2ccccc2CC2(CCCN2C)C1 (configuration not stated) | 4.51 |
| Cn1cc(C2CCCN2C(=O)c2cnc(-c3cccs3)s2)cn1 (configuration not stated) | 4.99 |
| Cc1nc(NC(=O)NCc2cccnc2NCCN(C)C)sc1C | 4.51 |
| COc1cc(C(=O)O)ccc1OCC(=O)NCCc1ccccc1 | -10.6 |
| COC(=O)c1sc(C(NC(=O)c2ccccc2)C2CC2)nc1C (configuration not stated) | 0.0726 |

| SMILES | cytotoxicity at 10 µM [%] |
| --- | --- |
| CCN1CCN(C(=O)c2csnn2)c2ccccc21 | -1.46 |
| Cc1nn(C)c(C)c1C1COCCN1C(=O)CSC(C)(C)C (configuration not stated) | 4.22 |
| COc1ccc(NC(=O)N2CCC(c3nnc[nH]3)CC2)cc1C | 15.8 |
| CC(=O)N1CCC(NC(=O)c2cc(Cl)ccc2-n2cnnn2)CC1 | 8.72 |
| CCN(CC)c1ccc(CNC(=O)c2cnccn2)cn1 | -104 |
| COCCn1cc(C(=O)N2CCCC2c2noc(C)n2)ccc1=O (configuration not stated) | -9.8 |
| Cc1ccc(NC(C)C(=O)N(C)Cc2cccc(F)c2)cc1C(N)=O (configuration not stated) | 11.4 |
| CN(CC(=O)N(C)C1CCN(CC2CCOC2)CC1)c1ccccc1 (configuration not stated) | -9.45 |
| NC(=O)Cn1cc(NC(=O)NCC2CCN(c3ccccc3)C2)cn1 (configuration not stated) | 1.95 |
| CCCNC(=O)Nc1ccn(CCCOC)n1 | -2.11 |
| CN(C(=O)CCc1ccsc1)S(C)(=O)=O | 0.347 |
| COc1ccc(C(C)NC(=O)Nc2nccs2)cc1OC (configuration not stated) | 4.37 |
| Cc1nnc(NC(=O)NC(C)C(=O)NC2CCCC2)s1 (configuration not stated) | -0.334 |
| CC(NC(=O)c1cccnc1N(C)C)c1ccccc1Br (configuration not stated) | 17.7 |
| CCc1nc(CNC(C)(CO)C2CCCCC2)no1 (configuration not stated) | -13.1 |
| CC(=O)N1CCN(C(=O)CNc2cccc(OC(F)F)c2C)CC1 | -11.4 |
| Cc1cc(S(=O)(=O)NCC[S+](C)[O-])c(F)cc1F (configuration not stated) | -4.23 |
| CC(NC(=O)Cn1cccnc1=O)c1ccc(C(F)(F)F)cc1 (configuration not stated) | 8.2 |
| Cc1ccc(CC(=O)N2CCOC(c3nc(C)n[nH]3)C2)cn1 (configuration not stated) | -3.28 |
| c1cnc(N2CCc3onc(CN4CCCC4)c3C2)cn1 | -3.09 |
| Cc1nnc([C@@]23CCO[C@@H]2CCN(Cc2nccs2)C3)o1 | -104 |

| SMILES | cytotoxicity at 10 µM [%] |
| --- | --- |
| CN(Cc1ccc(-n2cccn2)cc1)Cc1cnc(N(C)C)nc1 | -1.28 |
| CC[C@H]1COCCN1C(=O)c1cnc(N2CCN(C)CC2)nc1C | -12.4 |
| COc1cc(O)ccc1CN1CCN(C2CCc3ccccc3C2)CC1 (configuration not stated) | -1.33 |
| CC(=O)c1cccc(-c2nc3c([nH]2)CCNC3)c1F | -50.5 |
| CCC(NC(=O)CCCN1CCCCC1)c1cn2cccnc2n1 (configuration not stated) | 8.09 |
| Cc1cc(N2CCCN(C(=O)CSCC3CC3)CC2)ccn1 | -1.9 |
| COc1ncccc1CN1CC[C@@]2(O)CCN(C(=O)C3CCC3)C[C@H]2C1 | 9.31 |
| CN(C)C[C@H]1C[C@H](CO)CN(C(=O)c2cc(S(N)(=O)=O)ccc2F)C1 | 11.9 |
| Cc1ncc(C(=O)N2CC[C@@]3(O)CCN(C(=O)N(C)C)C[C@H]3C2)cn1 | -46.3 |
| COc1ccc(F)c(CNC2CCCc3nc(N(C)C)ncc32)c1 (configuration not stated) | 1.81 |
| O=C(NCc1cnn2cccnc12)C1CC(=O)N(Cc2cccnc2)C1 (configuration not stated) | 8.21 |
| CN(CCC1CCOCC1)[C@@H]1c2ccccc2C2(CCNCC2)[C@H]1O | -3.23 |
| COc1ccc(OC)c(CNC2CCCc3nc(N(C)C)ncc32)c1 (configuration not stated) | -11.2 |
| c1nc2c(c(NC3COC4(CCCC4)C3)n1)CCNCC2 (configuration not stated) | 0.383 |
| CC(C)NCc1cccnc1N1CCN(c2ccccn2)CC1 | -3.85 |
| COc1ccccc1N1CCN(Cc2ncc(C)c(OC)c2C)CC1=O | 6.18 |
| Cc1ccc(-c2ccnc(NCC(O)c3ccc(O)cc3)n2)c(C)n1 (configuration not stated) | 0.781 |
| CC(C)c1nccn1C(C)C(=O)N1CCN(S(C)(=O)=O)CC1 (configuration not stated) | -4.32 |
| Cc1nnc(CN(C)CC2(O)CCCN(CCC3CCCCC3)C2=O)o1 (configuration not stated) | 17.1 |
| O=C(C1CC2(CCNCC2)CN1)N1CCN(c2ccccc2)CC1 (configuration not stated) | -8.6 |
| CNS(=O)(=O)c1ccsc1C(=O)OC | 7.54 |

| SMILES | cytotoxicity at 10 µM [%] |
| --- | --- |
| COCCCN1CC2(CCCN(c3ncc(Cl)cc3F)C2)CCC1=O (configuration not stated) | -13.1 |
| Cc1ccc(CN2CCN(C(=O)c3ccccc3O)C(C)C2=O)cc1 (configuration not stated) | 6.31 |
| CCCn1cc(S(=O)(=O)N[C@H]2CN(CC(N)=O)C[C@@H]2C2CC2)cn1 | -11.7 |
| CC(=O)NCC1CCN(CC2CCOc3ccccc3C2)CC1 (configuration not stated) | 10.3 |
| CCC[C@@H]1CN(S(=O)(=O)c2ccc(C)c(F)c2)C[C@H]1N(C)C | 26.7 |
| Cc1cc(C)n(-c2cc(N3CCN(C(=O)C(C)(C)C)CC3)nc(C)n2)n1 | 37.1 |
| Cn1cccc1C1CCCCCN1C(=O)c1ccc(NC2CC2)nc1 (configuration not stated) | -9.24 |
| O=C(CN1CCC(c2ccccc2)C1)NCC(F)(F)F (configuration not stated) | -5.28 |
| Cc1nccn1CCCC(=O)N1CCC(Nc2cccnn2)CC1 | -17.3 |
| CCCc1nnsc1C(=O)N1CCN(CC(O)C2CC2)CC1 (configuration not stated) | -7.78 |
| c1ccc(N2CC[C@H](OCC3CC3)[C@@H]2Cc2cccnc2)nc1 | 7.53 |
| CS(=O)(=O)NCc1cc(=O)n2c(n1)CN(CC1CC1)CCC2 | -104 |
| O=C1CO[C@@H]2CN(CC3CCOCC3)C[C@H]2N1CC1CC1 | 1.57 |
| CCN1Cc2ccccc2CC2(CCN(CC(=O)O)CC2)C1=O | -4.87 |
| COCCN1CCc2ncnc(OC(C)C)c2CC1 | 8.26 |
| Cc1occc1C(=O)N1CCC2(CCCN(c3ncc(F)cn3)C2)C1 (configuration not stated) | -102 |
| COCC1CC2(CCN(Cc3cnn(C)c3)CC2)CN1C(C)C (configuration not stated) | 2.91 |
| CC(C)N1[C@H](Cn2cncn2)C[C@@H]2CN(Cc3nccn3C)CC[C@@H]21 | -106 |
| CC(C)CS(=O)(=O)N1C[C@@H]2C[C@H](C(=O)N(C)C)[C@H](C1)O2 | 8.66 |
